Laboratory results from ChEMBL document CHEMBL5058577, “EUbOPEN Chemogenomics Library 2 (Multiplex)” (2022).

Test system: U2OS
Experiment: Multiplex assay against U2OS
Assay type: toxicity, cell-based
Settings: human
In short: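 Values for tubulin, mitochondrial-mass and membrane-permeability phenotypes are per cents of cells with healthy nuclei. These cells were identified by CellPathfinder machine-learning gating of live cells that had been stained at seeding with Hoechst33342, BioTracker Green Microtubule Cytoskeleton Dye, MitoTracker Red and Annexin V Alexa Fluor 680 and imaged on a CQ1 microscope at 37°C and 5% CO2 after compound addition. The gating first set Hoechst high-intensity objects apart from normal cells, then split normal cells into healthy, pyknosed or fragmented nuclei, and pyknosed cells into mitotic or apoptotic.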

[1] = 12 h, 1 µM, compound concentration 1 uM, replicate 1
[2] = 12 h, 1 µM, compound concentration 1 uM, replicate 2
[3] = 12 h, 10 µM, compound concentration 10 uM, replicate 1
[4] = 12 h, 10 µM, compound concentration 10 uM, replicate 2
[5] = 24 h, 1 µM, compound concentration 1 uM, replicate 1
[6] = 24 h, 1 µM, compound concentration 1 uM, replicate 2
[7] = 24 h, 10 µM, compound concentration 10 uM, replicate 1
[8] = 24 h, 10 µM, compound concentration 10 uM, replicate 2
[9] = 48 h, 1 µM, compound concentration 1 uM, replicate 1
[10] = 48 h, 1 µM, compound concentration 1 uM, replicate 2
[11] = 48 h, 10 µM, compound concentration 10 uM, replicate 1
[12] = 48 h, 10 µM, compound concentration 10 uM, replicate 2

COc1ccc2[nH]c(I)c(CCNC(C)=O)c2c1 [IODOMELATONIN]
Population Apoptotic (%) [1]: 68%
Population Fragmented Nuclei (%) [1]: 19%
Population Healthy Nuclei (%) [1]: 74%
Population Hoechst High Intensity Objects (%) [1]: 2%
Population Membrane Permeable-Phenotype (%) [1]: 4%
Population Mitochondria Different-Phenotype (%) [1]: 3%
Population Mitotic Cells (%) [1]: 31%
Population Normal (%) [1]: 97%
Population Pyknosed Nuclei (%) [1]: 5%
Population Tubulin-Different-Phenotype (%) [1]: 1%
Total Cell Count [1]: 282
Population Apoptotic (%) [2]: 37%
Population Fragmented Nuclei (%) [2]: 11%
Population Healthy Nuclei (%) [2]: 83%
Population Hoechst High Intensity Objects (%) [2]: 0%
Population Membrane Permeable-Phenotype (%) [2]: 5%
Population Mitochondria Different-Phenotype (%) [2]: 1%
Population Mitotic Cells (%) [2]: 62%
Population Normal (%) [2]: 99%
Population Tubulin-Different-Phenotype (%) [2]: 2%
Total Cell Count [2]: 156
Population Apoptotic (%) [3]: 77%
Population Fragmented Nuclei (%) [3]: 25%
Population Healthy Nuclei (%) [3]: 64%
Population Hoechst High Intensity Objects (%) [3]: 3%
Population Membrane Permeable-Phenotype (%) [3]: 2%
Population Mitochondria Different-Phenotype (%) [3]: 1%
Population Mitotic Cells (%) [3]: 22%
Population Normal (%) [3]: 96%
Population Pyknosed Nuclei (%) [3]: 9%
Population Tubulin-Different-Phenotype (%) [3]: 1%
Total Cell Count [3]: 231
Population Apoptotic (%) [4]: 80%
Population Fragmented Nuclei (%) [4]: 41%
Population Healthy Nuclei (%) [4]: 54%
Population Hoechst High Intensity Objects (%) [4]: 0%
Population Membrane Permeable-Phenotype (%) [4]: 10%
Population Mitochondria Different-Phenotype (%) [4]: 6%
Population Mitotic Cells (%) [4]: 20%
Population Normal (%) [4]: 99%
Population Pyknosed Nuclei (%) [4]: 3%
Population Tubulin-Different-Phenotype (%) [4]: 2%
Total Cell Count [4]: 134
Population Apoptotic (%) [5]: 86%
Population Fragmented Nuclei (%) [5]: 16%
Population Healthy Nuclei (%) [5]: 75%
Population Hoechst High Intensity Objects (%) [5]: 1%
Population Membrane Permeable-Phenotype (%) [5]: 3%
Population Mitochondria Different-Phenotype (%) [5]: 1%
Population Mitotic Cells (%) [5]: 13%
Population Normal (%) [5]: 98%
Population Pyknosed Nuclei (%) [5]: 8%
Population Tubulin-Different-Phenotype (%) [5]: 2%
Total Cell Count [5]: 354
Population Apoptotic (%) [6]: 80%
Population Fragmented Nuclei (%) [6]: 15%
Population Healthy Nuclei (%) [6]: 78%
Population Membrane Permeable-Phenotype (%) [6]: 8%
Population Mitochondria Different-Phenotype (%) [6]: 0%
Population Mitotic Cells (%) [6]: 20%
Population Pyknosed Nuclei (%) [6]: 5%
Total Cell Count [6]: 179
Population Apoptotic (%) [7]: 95%
Population Fragmented Nuclei (%) [7]: 25%
Population Healthy Nuclei (%) [7]: 66%
Population Hoechst High Intensity Objects (%) [7]: 1%
Population Membrane Permeable-Phenotype (%) [7]: 4%
Population Mitochondria Different-Phenotype (%) [7]: 1%
Population Mitotic Cells (%) [7]: 4%
Population Normal (%) [7]: 98%
Population Pyknosed Nuclei (%) [7]: 8%
Population Tubulin-Different-Phenotype (%) [7]: 1%
Total Cell Count [7]: 273
Population Apoptotic (%) [8]: 88%
Population Fragmented Nuclei (%) [8]: 34%
Population Healthy Nuclei (%) [8]: 59%
Population Membrane Permeable-Phenotype (%) [8]: 7%
Population Mitochondria Different-Phenotype (%) [8]: 5%
Population Mitotic Cells (%) [8]: 11%
Population Pyknosed Nuclei (%) [8]: 5%
Population Tubulin-Different-Phenotype (%) [8]: 2%
Total Cell Count [8]: 153
Population Apoptotic (%) [9]: 92%
Population Fragmented Nuclei (%) [9]: 12%
Population Healthy Nuclei (%) [9]: 79%
Population Hoechst High Intensity Objects (%) [9]: 1%
Population Membrane Permeable-Phenotype (%) [9]: 5%
Population Mitochondria Different-Phenotype (%) [9]: 2%
Population Mitotic Cells (%) [9]: 7%
Population Normal (%) [9]: 98%
Population Pyknosed Nuclei (%) [9]: 7%
Population Tubulin-Different-Phenotype (%) [9]: 3%
Total Cell Count [9]: 509
Population Apoptotic (%) [10]: 86%
Population Fragmented Nuclei (%) [10]: 13%
Population Healthy Nuclei (%) [10]: 81%
Population Membrane Permeable-Phenotype (%) [10]: 4%
Population Mitotic Cells (%) [10]: 13%
Population Pyknosed Nuclei (%) [10]: 5%
Total Cell Count [10]: 284
Population Apoptotic (%) [11]: 97%
Population Fragmented Nuclei (%) [11]: 21%
Population Healthy Nuclei (%) [11]: 68%
Population Hoechst High Intensity Objects (%) [11]: 2%
Population Membrane Permeable-Phenotype (%) [11]: 5%
Population Mitochondria Different-Phenotype (%) [11]: 0%
Population Mitotic Cells (%) [11]: 2%
Population Normal (%) [11]: 97%
Population Pyknosed Nuclei (%) [11]: 9%
Population Tubulin-Different-Phenotype (%) [11]: 2%
Total Cell Count [11]: 373
Population Apoptotic (%) [12]: 100%
Population Fragmented Nuclei (%) [12]: 29%
Population Healthy Nuclei (%) [12]: 65%
Population Hoechst High Intensity Objects (%) [12]: 0%
Population Membrane Permeable-Phenotype (%) [12]: 7%
Population Mitochondria Different-Phenotype (%) [12]: 5%
Population Mitotic Cells (%) [12]: 0%
Population Normal (%) [12]: 99%
Population Pyknosed Nuclei (%) [12]: 5%
Population Tubulin-Different-Phenotype (%) [12]: 4%
Total Cell Count [12]: 209
